This note sets out measurements from ChEMBL document CHEMBL1134408, “Antitumor agents. 207. Design, synthesis, and biological testing of 4beta-anilino-2-fluoro-4'-demethylpodophyllotoxin analogues as cytotoxic and antiviral agents” (2001).

In general, GI50 refers to the concentration at which growth is held to half of that of the control.

For one assay, the species on record is Homo sapiens. The experiment in a line: Cytotoxicity against HEL cells.
In a further assay the test system is CAKI-1. The experiment in a line: GI values against CAKI-1 cells(renal carcinoma). The class given is functional. The conditions noted are these: Homo sapiens.
Assay [1] in a line: Selectivity index (ED50/ID50) value of the compound. The class given is functional. In short, it runs like this:
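Ratio of ED50 for growing HEL cells (15-day trypan blue count) to ID50 against Towne strain CMV in HEL fibroblasts.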

The next assay deals with A549. The experiment in a line: GI values against A549 cells (lung cancer). It is filed as functional. To be noted: Homo sapiens.
The next assay deals with Human betaherpesvirus 5. The experiment in a line: Inhibitory activity against human cytomegalovirus (HCMV). It is filed as functional. The conditions noted are these: read-out: ID50 (the source's name). In a few lines: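 Confluent HEL fibroblasts infected with Towne strain CMV at 1–2 PFU/cell, with or without a drug dilution series. Antiviral effect read either as extracellular virus yield (day-6 supernatant titred by plaque assay on HEL, counted at 2 weeks) or as viral DNA by 32P-CMV-probe dot hybridization with scintillation counting of dots.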

Assay [2] can be described thus: GI values against KB cells (nasopharyngeal carcinoma). It is filed as functional. To be noted: Homo sapiens.

SMILES strings stand for the structures.

Take `COc1cc([C@@H]2c3cc4c(cc3[C@@H](O[C@@H]3O[C@@H]5CO[C@@H](C)O[C@H]5[C@H](O)[C@H]3O)[C@H]3COC(=O)[C@H]23)OCO4)cc(OC)c1O` [ETOPOSIDE]: the ED50 in the assay filed under Homo sapiens was 8.64 µM. Further, the GI50 was 6.31 µM with CAKI-1, 6.31 µM in the assay on A549 and 0.2 µM in assay [2]. For the same compound, the SI in assay [1] came out at 8.4. In addition, the IC50 with Human betaherpesvirus 5 was 1.03 µM.
